The source made the active and inactive calls. The calls are words filed in the database; no cut-off is given here.
Tests used:
Assay type in all cases: functional, cell-based
[1] = Induction of ROS production in HFF1 cells at 2 uM after 3 hrs by DCF-DA staining-based fluorescence assay relative to DMSO treated control; conditions: Homo sapiens, HFF-1
Method in brief: (§1)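 HFF-1 fibroblasts were grown on cover glass at 1 × 10⁶ per well for 18–24 h and exposed to compound for 3 h. They were then stained with 10 μM DCF-DA for 30 min. Cells were fixed in 4% formaldehyde for 20 min, PBS-washed and imaged by fluorescence microscopy.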

[2] = Induction of ROS production in HFF1 cells at 10 uM after 3 hrs by DCF-DA staining-based fluorescence assay relative to DMSO treated control; conditions: Homo sapiens, HFF-1; method in brief: as §1
A549 [3] = assay: Induction of ROS production in human A549 cells after 3 hrs by DCF-DA staining-based fluorescence assay
Method in brief: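 For probe imaging, A549 cells were seeded on cover glass at 1 × 10⁶ per well and grown 18–24 h. They were treated for 3 h, then stained 30 min with 10 μM DCF-DA, DHE or APF. Cells were fixed in 4% formaldehyde for 20 min, washed twice with PBS and viewed by fluorescence microscopy.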

A549 [4] = assay: Increase in oxidized […] level in human A549 cells at 10 uM after 4 hrs by luminescence assay
Method in brief: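 Cellular GSH and GSSG levels were measured in A549 cells after 4 h of compound treatment.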

A549 [5] = assay: Induction of apoptosis in human A549 cells assessed as cleavage of caspase 3 after 48 hrs by Western blot analysis
Method in brief: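 Western blotting. Cells were seeded at 6 × 10⁵ per 60 mm dish overnight, then treated with a dose series at 37 °C in 5% CO2 for 48 h. RIPA lysates were BCA-quantified and 25–50 μg was resolved by SDS-PAGE onto PVDF. Membranes were blocked in TBS/T with 5% milk, probed with primary antibody overnight at 4 °C and HRP secondary at 1:2000 for 1 h, and detected by ECL.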

A549 [6] = assay: Induction of apoptosis in human A549 cells at 10 uM after 48 hrs by FACS analysis
HCT-116 = assay: Induction of apoptosis in human HCT116 cells at 10 uM after 48 hrs by FACS analysis

| Compound | Activity [1] | Activity [2] | Activity (A549 [3]) | Activity (A549 [4]) | Activity (A549 [5]) | Activity (A549 [6]) | Activity (HCT-116) |
| --- | --- | --- | --- | --- | --- | --- | --- |
| CCCCCC/C=C\CCCCCCCCCc1cc(O)cc(OC)c1O | inactive | inactive | Active | Active | Dose-dependent effect |  |  |
| CCCCCC/C=C\CCCCc1cc(O)cc(OC)c1O |  |  |  |  | Dose-dependent effect | Active | Active |

Source: ChEMBL document CHEMBL3425457, “Identification of Novel ROS Inducers: Quinone Derivatives Tethered to Long Hydrocarbon Chains” (J Med Chem, 2015)
